Assay results taken from ChEMBL document CHEMBL1795269, “Novel (E)-5-styryl-2,2'-bithiophene derivatives as ligands for β-amyloid plaques” (Eur J Med Chem, 2011).
The source made the active and inactive calls. No cut-off for these calls is given here.

Assays:
[1] = Displacement of [125I]-TZDM from amyloid beta 1 to 42 after 2 hrs by gamma counting
In short: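 Aβ1-42 aggregated at 0.25 mg/mL in pH 7.4 buffer (10 mM sodium phosphate, 1 mM EDTA), 37 °C for 42 h with shaking. Fibrils (28 nM final) mixed with [125I]TZDM and inhibitor (10^-5 to 10^-10 M in EtOH) in PBS (0.2 M, pH 7.4). Incubated 2 h at 37 °C; nonspecific binding taken with 100 nM TZDM. Bound and free separated by vacuum filtration through glass fibre filters, washed with cold PBS containing 10% ethanol, then counted; Ki reported.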

Mus musculus [2] = organism: Mus musculus; assay: Binding affinity to amyloid beta in APP/PS1 transgenic C57 mouse brain cortex at 5 uCi/100 uL after 30 mins by autoradiography; assay type: tissue-based; details: tested as the 125I-labelled form
In short: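 Deparaffinized transgenic mouse brain sections incubated 30 min at room temperature with [125I]-labelled tracer (5 μCi/100 μL). Washed with saturated Li2CO3 in 40% EtOH for 3 min, then 40% EtOH for 3 min, then rinsed 30 s in water. Plaques checked afterwards by thioflavin-S (1 μM) fluorescence staining of the same sections.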

Mus musculus [3] = organism: Mus musculus; assay: Binding affinity to amyloid beta in APP/PS1 transgenic C57 mouse brain at 1 uM after 10 mins by fluorescence assay; assay type: tissue-based
In short: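 Paraffin-embedded brain sections (10 μm) from APP/PS1 C57 transgenic mouse, deparaffinized through xylene and graded ethanol, then PBS (0.2 M, pH 7.4) 30 min. Sections incubated 10 min with compound (1 μM in 20% ethanol), washed with 50% ethanol and PBS. Confocal fluorescence read at excitation 405 nm, 505 nm long-pass. Plaques confirmed with thioflavin-S (1 μM) on adjacent sections.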

| SMILES | Ki [1] [nM] | inhibition [1] | Activity (Mus musculus [2]) | Activity (Mus musculus [3]) |
| --- | --- | --- | --- | --- |
| O=[N+]([O-])c1ccc(/C=C/c2ccc(-c3cccs3)s2)cc1 | 0.56 | Dose-dependent effect | – | – |
| COc1ccc(/C=C/c2ccc(-c3ccc(I)s3)s2)cc1 | 0.3 | Dose-dependent effect | Active | – |
| Cc1ccc(/C=C/c2ccc(-c3ccc(Br)s3)s2)cc1 | 0.45 | Dose-dependent effect | – | – |
| Brc1ccc(/C=C/c2ccc(-c3cccs3)s2)cc1 | 0.99 | Dose-dependent effect | – | – |
| CC(C)(C)c1ccc(/C=C/c2ccc(-c3ccc(I)s3)s2)cc1 | 1.58 | Dose-dependent effect | – | – |
| COc1ccc(/C=C/c2ccc(-c3cccs3)s2)cc1 | 1.48 | Dose-dependent effect | – | – |
| Ic1ccc(-c2ccc(/C=C/c3ccccc3)s2)s1 | 0.24 | Dose-dependent effect | – | – |

Continued by falling Ki [1], values first:

| Ki [1] [nM] | inhibition [1] | Activity (Mus musculus [2]) | Activity (Mus musculus [3]) | SMILES |
| --- | --- | --- | --- | --- |
| 41 | Dose-dependent effect | – | – | Nc1ccc(/C=C/c2ccc(-c3cccs3)s2)cc1 |
| 4.06 | Dose-dependent effect | – | – | Fc1ccc(/C=C/c2ccc(-c3cccs3)s2)cc1 |
| 1.15 | Dose-dependent effect | – | – | Cc1ccc(/C=C/c2ccc(-c3cccs3)s2)cc1 |
| 0.81 | Dose-dependent effect | – | – | Fc1ccc(/C=C/c2ccc(-c3ccc(Br)s3)s2)cc1 |
| 0.8 | Dose-dependent effect | – | – | Cc1ccc(/C=C/c2ccc(-c3ccc(I)s3)s2)cc1 |
| 0.72 | Dose-dependent effect | – | – | COc1ccc(/C=C/c2ccc(-c3ccc(Br)s3)s2)cc1 |
| 0.63 | Dose-dependent effect | – | – | Ic1ccc(/C=C/c2ccc(-c3ccc(I)s3)s2)cc1 |
| 0.1 | Dose-dependent effect | – | Active | O=[N+]([O-])c1ccc(/C=C/c2ccc(-c3ccc(Br)s3)s2)cc1 |
